Only some compounds are listed: those with a hit (about 2.8% of all), similar ones and a draw of the others.
EP2 antag: inhibitors of human EP2 prostaglandin E2 receptor. inhibition, % at 25 µM. 0.52% of 260,000 active. AID 1422. C6 glioma cells expressing human EP2, cAMP TR-FRET; cells stimulated with saturating PGE2;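 active means percent inhibition above 40 after rounding to a whole number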;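 further: rat C6 glioma host cells with rolipram phosphodiesterase inhibitor present; the protocol text gives 20 µM as final concentration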
Target sequence (P43116 whole entry, looked up): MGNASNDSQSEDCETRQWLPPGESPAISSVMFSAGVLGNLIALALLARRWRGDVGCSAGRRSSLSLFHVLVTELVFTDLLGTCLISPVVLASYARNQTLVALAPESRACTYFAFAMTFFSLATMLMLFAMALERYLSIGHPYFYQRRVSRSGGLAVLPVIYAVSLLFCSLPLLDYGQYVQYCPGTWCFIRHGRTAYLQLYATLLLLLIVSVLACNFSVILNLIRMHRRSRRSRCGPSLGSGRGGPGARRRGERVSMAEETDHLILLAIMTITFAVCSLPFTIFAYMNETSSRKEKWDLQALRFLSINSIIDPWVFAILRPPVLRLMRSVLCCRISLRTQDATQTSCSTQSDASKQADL
NPY-Y1 PAM-ag: potentiators or agonists of human neuropeptide Y receptor Y1. P25929. 0.37% of 220,000 active. NPY-Y1 expressing cells, potentiator/agonist activation. AID 1304. activation, % at 3.6 µM; in the data active means activation above about 33%, passing the limit was not always enough;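 further: cells stimulated with NPY at EC10 then isoproterenol at EC100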
NPY-Y2 PAM-ag: human NPY-Y2 potentiation or agonism, primary screen. activation, % at 3.6 µM. 0.45% of 220,000 active. cells expressing NPY-Y2, potentiator/agonist read-out; in the data active means activation above about 27%;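 further: cells stimulated with NPY near EC25 plus isoproterenol at EC100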
NPY Y2 blocker: antagonists of human neuropeptide Y receptor Y2 | 0.99% of 140,000 active | inhibition, % at 2.7 µM | P49146 | NPY-Y2 expressing cells, antagonist mode; in the data active means inhibition above about 17%
NPY Y1 blocker: NPY-Y1 (human) receptor antagonism. P25929. HEK293-CNG Y1 cells, membrane potential fluorescence; NPY at EC95, then isoproterenol. inhibition, % at 3.6 µM. 1% of 200,000 active. AID 1040;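 active means inhibition above the campaign mean inhibition of all tested compounds plus 3 SD, cut at about 20% in these data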
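Material: HEK293 cells with Y1 receptor plus CNG channel; times: compound incubation 1 h at room temperature, readout 45 min post-stimulation; signal: fluorescence, membrane potential probe; read-out basis: fluorescence ratio normalized to % inhibition between controls; benchmarks: full-block control isoproterenol-only wells, zero-block control NPY plus isoproterenol wells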
EP2 modulator: EP2 receptor (human) modulation; P43116; 0.83% of 260,000 active; induction, % at 25 µM; EP2-expressing cells, cAMP HTRF FRET, PGE2 co-stimulation;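 active means compounds whose cAMP rise, as percent of the full-agonist control response, exceeds 60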;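 further: rat C6 glioma line stably carrying human EP2 under a CMV promoter; the protocol text gives 20 µM as final concentration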
EP2 cAMP induct: human EP2 receptor cAMP induction, negative in counter-screens. calls only at 20 µM (by protocol). 47% of 1,300 active. C6 glioma EP2 cells, cAMP HTRF induction; plus low (about EC15) PGE2 agonist. shares compounds with EP2 modulator;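 active means cAMP induction above 50% in the main assay while under 30% in all four parallel counter assays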;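 further: rat C6 glioma cells stably expressing human EP2 receptor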
A number is an active result; i = inactive; nt = no result given; + = active, no number.

SMILES	EP2 antag	NPY-Y1 PAM-ag	NPY-Y2 PAM-ag	NPY Y2 blocker	NPY Y1 blocker	EP2 modulator	EP2 cAMP induct
COc1ccc2nc(SCC(=O)Nc3cc(C(F)(F)F)ccc3Cl)c(C#N)cc2c1	i	nt	nt	nt	nt	i	nt
CC1=CC(C)(C)N(S(=O)(=O)c2ccc(C)cc2)c2cc(C)ccc21	i	i	i	i	i	69.5	+
CSc1nc(Nc2ccccc2)c2ccccc2n1	i	nt	nt	nt	nt	i	nt
C/C(=N\NC(=O)NC1CCCCC1)C1CCCCC1	i	i	i	i	i	70.9	i
CC(C)(C)N(Cc1cc2ccccc2[nH]c1=O)C(=O)c1ccco1	i	i	i	nt	i	i	nt
Cc1cccc(CSc2ncnc3ccccc23)c1	i	i	i	nt	i	71.3	i
CC(C)n1c(=O)[nH]c2c(C(N)=O)nc(-c3cccc(Cl)c3)nc21	i	nt	nt	nt	nt	i	nt
CCN(CC)S(=O)(=O)c1ccc(/C=C/C(=O)Nc2ccc(F)cc2F)cc1	i	i	i	i	i	i	nt
C=CCSc1nccc(-c2cc(Cl)sc2Cl)n1	i	i	i	i	i	66.8	i
Oc1ccc(Cl)cc1CNn1cnnc1	i	i	i	nt	i	i	nt
Cc1occc1-c1nnc(SCC(=O)Nc2ccccc2N2CCCCC2)n1C	i	i	i	i	i	i	i
Cc1cccc(OCC(=O)Nc2ccccc2-c2ccccc2)c1	i	i	i	i	i	70.7	+
CC(C)NC(=O)NC(=O)CSc1nnc(COc2ccccc2F)n1C(C)C1CC2CCC1C2 (centres undefined)	i	i	i	i	i	i	i
O=C1CN=C(Nc2ccc(F)cc2)N1c1ccc2c(c1)OCCO2	i	nt	nt	nt	nt	i	nt
FC(F)(F)c1nnc(-c2ccccc2)nc1Sc1ccccc1	i	i	i	i	i	74.9	i
O=C(Nc1ccccc1N1CCCCC1)c1ccc(F)cc1	i	i	i	i	i	66.3	+
Cc1oc(-c2ccccc2)cc1C(=O)Nc1cccc(/C=C/C(=O)O)c1	i	i	i	nt	i	91.6	+
Cn1c(=O)[nH]c(=O)c2c1nc(CN1CCN(c3ccccc3F)CC1)n2CCCc1ccccc1	i	i	i	i	i	85.4	i
CCC1Oc2ccc(C)cc2N(Cc2cccc(C)c2)C1=O (centres undefined)	i	i	i	i	i	75.3	+
CCOc1ccccc1N(CC(=O)N1CCC(C(N)=O)CC1)S(=O)(=O)c1ccc(C)cc1	i	nt	nt	nt	nt	i	nt
Cc1ccccc1-n1c(=O)[nH]c(=O)c2c(N)c(C(=O)c3ccc(Cl)cc3)sc21	i	i	i	i	i	65.9	i
CCOc1ccc(OCC)c(N=c2oc3c(C)ncc(CO)c3cc2C(N)=O)c1	nt	i	i	i	i	i	nt
CCOC(=O)c1c(C=O)c(C)n(Cc2ccc(C)cc2)c1C	i	i	i	i	i	85.8	i
COc1ccc(N2CCN(c3nc4c(c(=O)[nH]c(=O)n4C)n3Cc3cccc(C)c3)CC2)cc1	i	i	i	i	i	70.1	i
Brc1cc2c(cc1Br)OCCOCCOCCOCCO2	i	i	i	nt	i	i	nt
SMILES	EP2 antag	NPY-Y1 PAM-ag	NPY-Y2 PAM-ag	NPY Y2 blocker	NPY Y1 blocker	EP2 modulator	EP2 cAMP induct
Cc1cc(C(=O)Nc2cccc(/C=C/C(=O)O)c2)c(C)o1	i	i	i	i	i	99.0	+
COc1ccc(NC(=O)c2ccco2)cc1NC(=O)COc1ccccc1C	i	nt	nt	nt	nt	i	nt
COc1ccc(C2(C(=O)N[C@H](C)Cn3nnc4cc(C)c(C)cc43)CC2)cc1	i	nt	nt	nt	nt	i	nt
N#Cc1c(NC(=O)c2ccc(Cn3cc(Br)cn3)o2)sc2c1CCCCC2	i	i	i	i	i	i	nt
CCOC(=O)c1cc(C)sc1NC(=O)c1ccc(Cl)s1	i	i	i	i	i	65.0	+
CCOc1ccc(-c2nnc3n2N=C(c2ccc(OC)cc2)CS3)cc1	i	i	i	i	i	74.9	+
COc1c(O)ccc(/C=C(\C#N)c2nc3ccccc3[nH]2)c1[N+](=O)[O-]	i	i	i	i	i	78.6	+
S=c1[nH]nc(CSc2nc3ccccc3s2)n1Cc1ccccc1	i	i	i	i	i	i	i
CCOc1ccc(Cl)cc1S(=O)(=O)n1cnc2cc(C)c(C)cc21	i	i	i	i	i	70.4	+
CCN1C(=O)C2(C(C#N)=C(N)Oc3n[nH]c(C(C)C)c32)c2ccccc21 (centres undefined)	i	i	i	i	i	i	nt

Bioassay records as filed in PubChem BioAssay.
